Consider 1 compound from ChEMBL document CHEMBL4732196, “Structural optimization towards promising β-methyl-4-acrylamido quinoline derivatives as PI3K/mTOR dual inhibitors for anti-cancer therapy: The in vitro and in vivo biological evaluation” (Eur J Med Chem, 2021).

As usually defined, the IC50 is the concentration needed to halve the response being measured. What is called GI50 is the concentration giving 50% growth inhibition. Read a high GI50 as less potent growth inhibition. What is called half-life is how long it takes for the measured level to halve. A higher half-life goes with slow decline. As a reminder, the AUC(0-t) is the area under the concentration-time curve up to a stated or last time point. Lower therefore signals less exposure. A word on the AUC(0-inf): it is the area under the concentration-time curve extrapolated to infinity. Read a low AUC(0-inf) as less exposure.

In data set [1] the target is Phosphatidylinositol 4,5-bisphosphate 3-kinase catalytic subunit alpha isoform (Homo sapiens, UniProt P42336). Description: Inhibition of recombinant human PI3Kalpha using PIP2 as substrate incubated for 1 hr by kinase-glo luminescent assay.
For data set [2], the system named is U-87 MG. Description: Growth inhibition of human U87MG cells after 72 hrs by sulforhodamine B assay. The class given is functional, U-87MG ATCC. For orientation: The SRB assay estimates cell density from bound dye.
Data set [3] addresses Phosphatidylinositol 4,5-bisphosphate 3-kinase catalytic subunit beta isoform (Homo sapiens, UniProt P42338). As to the kind of experiment: Inhibition of PI3Kbeta (unknown origin) using PIP2 as substrate measured after 1 hr by ADP-glo assay. On the technique in general: In ADP-Glo the light output rises with the ADP produced.
Data set [4] deals with AP2-associated protein kinase 1 (Homo sapiens) (UniProt Q2M2I8). Description: Inhibition of human partial length AAK1 (G25 to L333 residues) expressed in bacterial system assessed as residual activity at 10 uM by kinome scan method relative to control. In short, it runs like this: (§1)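 KINOMEscan binding assay, test compound at 10 μM against a 52-kinase panel. % Ctrl = (compound signal − positive control signal)/(negative control signal − positive control signal) × 100, with DMSO as negative control (100%) and a positive control (0%).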

The target of data set [5] is Activin receptor type-2A (Homo sapiens) (UniProt P27037). As to the kind of experiment: Inhibition of human partial length ACVR2A (V171 to T499 residues) expressed in bacterial system assessed as residual activity at 10 uM by kinome scan method relative to control. Summed up:
as §1

Data set [6] deals with Ankyrin repeat and protein kinase domain-containing protein 1 (Homo sapiens) (UniProt Q8NFD2). As to the kind of experiment: Inhibition of human partial length ANKK1 (M1 to A305 residues) expressed in bacterial system assessed as residual activity at 10 uM by kinome scan method relative to control. In short, it runs like this: as §1
The target in data set [7] is BMP-2-inducible protein kinase (Homo sapiens) (UniProt Q9NSY1). Description: Inhibition of human partial length BIKE (S34 to N329 residues) expressed in bacterial system assessed as residual activity at 10 uM by kinome scan method relative to control. Summed up: as §1
Data set [8] deals with Cyclin-dependent kinase-like 5 (Homo sapiens) (UniProt O76039). Description: Inhibition of human partial length CDKL5 (M1 to S337 residues) expressed in mammalian expression system assessed as residual activity at 10 uM by kinome scan method relative to control. Summed up:
as §1

Data set [9] addresses Casein kinase I isoform alpha-like (Homo sapiens) (UniProt Q8N752). As to the kind of experiment: Inhibition of human partial length CSNK1A1L (M1 to N337 residues) expressed in bacterial expression system assessed as residual activity at 10 uM by kinome scan method relative to control. Summed up:
as §1

For data set [10], the target named is Receptor tyrosine-protein kinase erbB-3 (Homo sapiens) (UniProt P21860). Description: Inhibition of human partial length ERBB3 (G684 to A987 residues) expressed in mammalian expression system assessed as residual activity at 10 uM by kinome scan method relative to control. Summed up:
as §1

In data set [11] the target is Mitogen-activated protein kinase 6 (Homo sapiens) (UniProt Q16659). As to the kind of experiment: Inhibition of human partial length ERK3 (M1 to P413 residues) expressed in bacterial expression system assessed as residual activity at 10 uM by kinome scan method relative to control. Summed up: as §1
The target in data set [12] is Interleukin-1 receptor-associated kinase 3 (Homo sapiens) (UniProt Q9Y616). As to the kind of experiment: Inhibition of human partial length IRAK3 (V147 to E596 residues) expressed in bacterial expression system assessed as residual activity at 10 uM by kinome scan method relative to control. In short, it runs like this:
as §1

The target of data set [13] is Dual specificity mitogen-activated protein kinase kinase 5 (Homo sapiens) (UniProt Q13163). As to the kind of experiment: Inhibition of human partial length MEK5 (L98 to P448 residues) expressed in mammalian expression system assessed as residual activity at 10 uM by kinome scan method relative to control. Summed up:
as §1

Data set [14] concerns the target T1, Serine/threonine-protein kinase mTOR (Homo sapiens, UniProt P42345). Description: Inhibition of human partial length mTOR (L1382 to W2549 residues) expressed in mammalian expression system assessed as residual activity at 10 uM by kinome scan method relative to control. In short, it runs like this: (§2)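 KINOMEscan competitive binding screen at 10 μM test compound against a 52-kinase panel. Output is % Ctrl = (test signal − positive control signal)/(negative control signal − positive control signal) × 100. DMSO is the negative control (100%) and the positive control is set to 0%.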

In data set [15] the target is Cyclin-dependent kinase 17 (Homo sapiens) (UniProt Q00537). Description: Inhibition of human full length PCTK2 (M1 to F523 residues) expressed in bacterial expression system assessed as residual activity at 10 uM by kinome scan method relative to control. Summed up:
as §1

In data set [16] the target is Phosphatidylinositol 4-phosphate 3-kinase C2 domain-containing subunit beta (Homo sapiens) (UniProt O00750). As to the kind of experiment: Inhibition of human partial length PIK3C2B (M1 to L1634 residues) expressed in bacterial expression system assessed as residual activity at 10 uM by kinome scan method relative to control. Summed up:
as §1

Data set [17] has as its target Phosphatidylinositol 3-kinase C2 domain-containing subunit gamma (Homo sapiens) (UniProt O75747). Description: Inhibition of human partial length PIK3C2G (M1 to I1446 residues) expressed in mammalian expression system assessed as residual activity at 10 uM by kinome scan method relative to control. Summed up:
as §1

Data set [18] concerns the target Phosphatidylinositol 5-phosphate 4-kinase type-2 beta (Homo sapiens) (UniProt P78356). Description: Inhibition of human full length PIP5K2B (M1 to T416 residues) expressed in bacterial expression system assessed as residual activity at 10 uM by kinome scan method relative to control. In short, it runs like this: as §1
In data set [19] the target is Membrane-associated tyrosine- and threonine-specific cdc2-inhibitory kinase (Homo sapiens) (UniProt Q99640). As to the kind of experiment: Inhibition of human partial length PKMYT1 (A88 to G366 residues) expressed in bacterial expression system assessed as residual activity at 10 uM by kinome scan method relative to control. In short, it runs like this: as §2
Data set [20] has as its target Tyrosine-protein kinase receptor Tie-1 (Homo sapiens) (UniProt P35590). Description: Inhibition of human partial length TIE1 (T819 to A1138 residues) expressed in bacterial expression system assessed as residual activity at 10 uM by kinome scan method relative to control. In short, it runs like this: as §2
The target in data set [21] is T1, Serine/threonine-protein kinase mTOR. As to the kind of experiment: Inhibition of mTOR in human U87MG cells assessed as suppression of phosphorylation of S6 ribosomal at Ser235/236 residues at 25 nM after 3 hrs by Western blot analysis. The class given is cell-based. The settings on record: U87. Summed up: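 U87MG cells were seeded at 1×10^6 per well and held overnight at 37 °C, 5% CO2. They were then exposed to a range of inhibitor concentrations for 3 h at 37 °C. Phospho-Akt (Ser473, Thr308), phospho-S6 (Ser235/236) and phospho-4E-BP1 (Thr37/46) were measured by Western blot with GAPDH as loading control. Bands were quantified as mean ± SD of 3 biological replicates against untreated cells.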
In general terms: Immunoblotting shows a protein as a band on a membrane.

Data set [22] can be described thus: Half life in Sprague-Dawley rat at 5 mg/kg, po. The class given is ADME, organism-based. The note with it: in vivo. In short, it runs like this: (§3)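 Male Sprague-Dawley rats (n = 3) given a single oral gavage of 5 mg/kg as a homogeneous opaque suspension in 0.5% methylcellulose; plasma concentration-time curves used to derive mean PK parameters.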
Data set [23] in a line: AUC(0 to t) in Sprague-Dawley rat at 5 mg/kg, po. Format: ADME, organism-based. Set-up: dose 5 mg/kg. The note with it: in vivo. Summed up:
as §3

Data set [24] can be described thus: AUC(0 to infinity) in Sprague-Dawley rat at 5 mg/kg, po. The class given is ADME, organism-based. The arrangement: time infinity, route oral, dose 5 mg/kg. The settings on record: in vivo. In short, it runs like this:
as §3

Structures are written as SMILES. Calls of active or inactive are those of the source. The rule behind the calls is not given here.

Sequence of Phosphatidylinositol 4-phosphate 3-kinase C2 domain-containing subunit beta (Homo sapiens) (O00750 whole entry, the tested form may be a part): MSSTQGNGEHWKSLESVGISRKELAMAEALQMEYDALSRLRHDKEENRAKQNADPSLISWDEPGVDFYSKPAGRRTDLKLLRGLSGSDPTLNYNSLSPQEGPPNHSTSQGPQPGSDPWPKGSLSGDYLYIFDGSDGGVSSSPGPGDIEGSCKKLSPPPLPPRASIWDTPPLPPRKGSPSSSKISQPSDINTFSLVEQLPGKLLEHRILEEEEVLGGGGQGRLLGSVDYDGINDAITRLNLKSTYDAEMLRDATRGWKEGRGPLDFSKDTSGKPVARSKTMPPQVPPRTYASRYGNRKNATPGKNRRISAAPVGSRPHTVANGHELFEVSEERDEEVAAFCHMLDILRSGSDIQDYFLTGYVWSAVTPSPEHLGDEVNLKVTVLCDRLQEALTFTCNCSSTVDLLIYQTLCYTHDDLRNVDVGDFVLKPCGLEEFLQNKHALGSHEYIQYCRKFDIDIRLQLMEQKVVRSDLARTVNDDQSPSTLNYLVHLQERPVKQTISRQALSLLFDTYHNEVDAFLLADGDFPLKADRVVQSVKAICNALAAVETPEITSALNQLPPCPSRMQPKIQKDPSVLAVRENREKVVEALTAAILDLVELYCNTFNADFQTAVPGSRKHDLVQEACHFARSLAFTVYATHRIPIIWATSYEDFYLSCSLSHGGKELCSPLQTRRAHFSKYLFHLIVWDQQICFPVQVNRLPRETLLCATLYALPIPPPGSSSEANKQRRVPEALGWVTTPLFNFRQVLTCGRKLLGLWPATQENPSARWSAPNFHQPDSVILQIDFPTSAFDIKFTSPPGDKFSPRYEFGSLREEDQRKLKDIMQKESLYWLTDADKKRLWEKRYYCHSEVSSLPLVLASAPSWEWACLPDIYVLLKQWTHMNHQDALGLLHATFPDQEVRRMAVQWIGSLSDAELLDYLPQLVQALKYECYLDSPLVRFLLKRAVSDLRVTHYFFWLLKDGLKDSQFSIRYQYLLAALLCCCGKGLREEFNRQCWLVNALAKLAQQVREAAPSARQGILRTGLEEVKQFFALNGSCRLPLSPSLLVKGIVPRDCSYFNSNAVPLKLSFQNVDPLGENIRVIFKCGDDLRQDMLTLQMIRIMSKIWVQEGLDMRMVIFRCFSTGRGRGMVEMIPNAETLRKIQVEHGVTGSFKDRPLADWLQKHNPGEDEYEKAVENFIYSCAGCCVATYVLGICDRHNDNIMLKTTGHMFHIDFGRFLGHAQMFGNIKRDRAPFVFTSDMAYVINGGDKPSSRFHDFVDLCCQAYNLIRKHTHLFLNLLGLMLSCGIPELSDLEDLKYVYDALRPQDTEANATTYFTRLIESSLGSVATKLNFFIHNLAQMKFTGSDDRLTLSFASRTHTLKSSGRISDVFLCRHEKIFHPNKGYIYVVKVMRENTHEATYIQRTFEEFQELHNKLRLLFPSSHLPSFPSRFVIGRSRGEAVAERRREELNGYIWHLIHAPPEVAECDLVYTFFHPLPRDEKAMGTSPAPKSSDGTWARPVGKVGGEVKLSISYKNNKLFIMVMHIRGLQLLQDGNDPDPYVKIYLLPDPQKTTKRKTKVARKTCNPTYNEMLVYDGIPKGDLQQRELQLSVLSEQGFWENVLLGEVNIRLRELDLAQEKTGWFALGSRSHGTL
Sequence of Cyclin-dependent kinase-like 5 (Homo sapiens) (O76039 whole entry, the tested form may be a part): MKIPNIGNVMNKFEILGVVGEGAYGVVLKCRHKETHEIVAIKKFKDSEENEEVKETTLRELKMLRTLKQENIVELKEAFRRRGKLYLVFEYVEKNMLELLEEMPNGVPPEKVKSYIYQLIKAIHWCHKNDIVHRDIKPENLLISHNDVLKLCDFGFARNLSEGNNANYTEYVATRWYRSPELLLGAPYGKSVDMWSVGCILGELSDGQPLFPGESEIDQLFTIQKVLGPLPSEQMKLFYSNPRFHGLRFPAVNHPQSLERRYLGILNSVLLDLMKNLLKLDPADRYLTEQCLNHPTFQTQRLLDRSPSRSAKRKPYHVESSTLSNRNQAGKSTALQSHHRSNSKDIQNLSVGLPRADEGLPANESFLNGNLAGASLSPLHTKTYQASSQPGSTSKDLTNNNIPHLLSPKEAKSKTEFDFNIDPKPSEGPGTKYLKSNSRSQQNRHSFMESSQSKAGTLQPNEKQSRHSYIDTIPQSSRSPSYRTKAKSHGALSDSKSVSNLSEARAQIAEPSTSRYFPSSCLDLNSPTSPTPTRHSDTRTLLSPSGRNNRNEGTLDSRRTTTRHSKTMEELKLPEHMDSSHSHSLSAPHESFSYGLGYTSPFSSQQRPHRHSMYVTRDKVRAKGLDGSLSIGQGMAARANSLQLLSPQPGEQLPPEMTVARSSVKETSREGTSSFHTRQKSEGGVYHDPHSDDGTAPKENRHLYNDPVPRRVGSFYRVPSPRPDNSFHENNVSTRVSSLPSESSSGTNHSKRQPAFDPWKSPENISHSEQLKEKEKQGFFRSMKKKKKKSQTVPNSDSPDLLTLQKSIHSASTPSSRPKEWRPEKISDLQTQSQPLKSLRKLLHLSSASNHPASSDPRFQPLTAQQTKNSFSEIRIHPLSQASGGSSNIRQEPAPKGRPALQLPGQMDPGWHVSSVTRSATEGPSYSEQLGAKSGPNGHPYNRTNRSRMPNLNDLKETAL
Sequence of Activin receptor type-2A (Homo sapiens) (P27037 whole entry, the tested form may be a part): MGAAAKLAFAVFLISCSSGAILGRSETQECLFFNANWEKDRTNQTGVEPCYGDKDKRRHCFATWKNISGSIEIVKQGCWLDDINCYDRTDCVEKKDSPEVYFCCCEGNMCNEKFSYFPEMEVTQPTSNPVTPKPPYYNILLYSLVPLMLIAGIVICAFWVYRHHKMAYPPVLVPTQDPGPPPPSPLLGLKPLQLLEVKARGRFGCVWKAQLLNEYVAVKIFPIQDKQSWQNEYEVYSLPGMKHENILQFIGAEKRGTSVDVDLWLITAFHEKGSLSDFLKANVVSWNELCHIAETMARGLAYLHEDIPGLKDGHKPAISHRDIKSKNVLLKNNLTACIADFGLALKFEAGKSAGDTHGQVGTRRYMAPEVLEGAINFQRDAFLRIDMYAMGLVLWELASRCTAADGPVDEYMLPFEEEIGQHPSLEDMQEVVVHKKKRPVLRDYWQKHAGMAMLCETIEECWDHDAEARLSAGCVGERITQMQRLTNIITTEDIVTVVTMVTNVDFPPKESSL
Sequence of Receptor tyrosine-protein kinase erbB-3 (Homo sapiens) (P21860 whole entry, the tested form may be a part): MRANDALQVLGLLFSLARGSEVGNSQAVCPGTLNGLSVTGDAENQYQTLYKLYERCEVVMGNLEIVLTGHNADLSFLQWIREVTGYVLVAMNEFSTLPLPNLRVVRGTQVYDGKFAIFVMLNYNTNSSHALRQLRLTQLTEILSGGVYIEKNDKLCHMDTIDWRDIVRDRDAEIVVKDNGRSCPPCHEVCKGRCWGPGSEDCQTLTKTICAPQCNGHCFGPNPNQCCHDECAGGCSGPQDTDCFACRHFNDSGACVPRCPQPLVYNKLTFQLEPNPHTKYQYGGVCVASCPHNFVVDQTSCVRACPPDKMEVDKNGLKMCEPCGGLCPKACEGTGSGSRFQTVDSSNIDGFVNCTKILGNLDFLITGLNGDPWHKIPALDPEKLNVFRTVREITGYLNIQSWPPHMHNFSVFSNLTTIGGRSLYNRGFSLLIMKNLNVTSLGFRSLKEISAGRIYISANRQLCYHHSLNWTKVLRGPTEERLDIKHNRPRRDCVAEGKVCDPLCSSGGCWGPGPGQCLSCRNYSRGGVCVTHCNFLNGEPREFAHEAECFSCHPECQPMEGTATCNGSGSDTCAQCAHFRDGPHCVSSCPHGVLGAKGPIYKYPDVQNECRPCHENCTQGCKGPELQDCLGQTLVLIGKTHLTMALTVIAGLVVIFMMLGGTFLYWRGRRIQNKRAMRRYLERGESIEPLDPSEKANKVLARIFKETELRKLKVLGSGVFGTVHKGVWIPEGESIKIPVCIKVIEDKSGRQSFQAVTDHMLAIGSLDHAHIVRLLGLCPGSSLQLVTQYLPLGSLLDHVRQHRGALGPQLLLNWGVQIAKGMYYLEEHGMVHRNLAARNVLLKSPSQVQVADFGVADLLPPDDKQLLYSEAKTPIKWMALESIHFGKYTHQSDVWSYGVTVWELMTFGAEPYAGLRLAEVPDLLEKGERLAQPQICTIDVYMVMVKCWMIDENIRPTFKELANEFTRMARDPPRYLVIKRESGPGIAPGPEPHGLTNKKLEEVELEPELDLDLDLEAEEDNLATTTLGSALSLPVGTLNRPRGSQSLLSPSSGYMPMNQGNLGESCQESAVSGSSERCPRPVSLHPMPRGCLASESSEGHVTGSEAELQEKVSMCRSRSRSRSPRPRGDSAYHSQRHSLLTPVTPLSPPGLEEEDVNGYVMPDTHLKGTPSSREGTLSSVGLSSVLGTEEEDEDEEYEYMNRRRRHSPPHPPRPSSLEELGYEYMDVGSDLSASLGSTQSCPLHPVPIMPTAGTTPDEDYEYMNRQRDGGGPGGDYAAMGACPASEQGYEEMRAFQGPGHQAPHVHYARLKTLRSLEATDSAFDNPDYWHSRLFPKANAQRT
Sequence of Phosphatidylinositol 5-phosphate 4-kinase type-2 beta (Homo sapiens) (P78356 whole entry, the tested form may be a part): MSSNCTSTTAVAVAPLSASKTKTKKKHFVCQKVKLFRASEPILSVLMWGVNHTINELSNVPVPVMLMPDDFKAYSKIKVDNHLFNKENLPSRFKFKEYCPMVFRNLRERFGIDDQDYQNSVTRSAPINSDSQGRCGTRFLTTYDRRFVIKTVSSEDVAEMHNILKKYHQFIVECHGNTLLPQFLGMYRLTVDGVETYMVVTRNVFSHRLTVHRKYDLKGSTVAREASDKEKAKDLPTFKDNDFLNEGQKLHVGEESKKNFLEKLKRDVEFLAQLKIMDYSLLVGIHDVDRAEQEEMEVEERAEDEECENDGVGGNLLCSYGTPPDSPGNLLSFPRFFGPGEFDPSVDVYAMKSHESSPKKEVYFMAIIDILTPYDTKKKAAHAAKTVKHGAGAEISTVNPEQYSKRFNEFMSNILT

For the compound `COc1ncc(-c2ccc3nccc(/C(C)=C/C(=O)N4CCN(C)CC4)c3c2)cc1NS(=O)(=O)c1ccc(F)cc1F`, the half-maximal inhibitory concentration (IC50) is 800 pM in data set [1] and 670 pM in [3]. Moreover, growth in data set [2] was halved (GI50) at 140000 pM. Also, the Activity in data set [4] was determined as 44%; in [5], 100%; in data set [6], 100%; in data set [7], 49%; in [8] it was 69%; in [9] it was 84%. The Activity in [10] turned out to be 89%; in data set [11] it was 78%; in [12], 24%; in data set [13] it was 63%; in data set [14], 0%; in data set [15] it was 100%. For the same compound, the Activity is 0% in [16]; 0% in data set [17]; 9.4% in [18]; 70% in data set [19]; 71% in [20]. Further, in data set [21], the inhibition result is “Active”. The same compound yielded a half-life in [22] of 1.85 h. The compound further gave an AUC(0-t) in [23] of 1340 ng·h/mL. For the same compound, in [24], the AUC(0-inf) stood at 1450 ng·h/mL.
